Measurements from different studies.
Lines come from different studies, so protocols differ.

| SMILES | assay | system | conditions | endpoint | result |
| --- | --- | --- | --- | --- | --- |
| N#Cc1ccccc1OC(=O)NCCCCCn1ccc2ccc(F)cc21 | HPLC |  |  | chromatographic logP | 3.9 |
| CC(C)[C@H]1C(=O)N[C@@H](CCCN=C(N)N)C(=O)NCC(=O)N[C@@H](CC(=O)O)C(=O)N[C@H](Cc2ccccc2)C(=O)N1C |  |  |  | logP | -2 |
| C[C@]12CC[C@H](O)CC1=CC[C@@H]1[C@@H]2CC[C@]2(C)C(n3cnc4ccccc43)=CC[C@@H]12.Cl |  | mouse, plasma | oral, 10 mg/kg | half-life | 5.16 h |
| Nc1nc(-c2ccccc2)nc2[nH]nc(Nc3ccc(C(F)(F)F)cc3)c12 |  | mouse, plasma | oral, 100 mg/kg, 6 h | concentration | 802 ng/mL |
| NCC(=O)Nc1ccc(-n2nc(C(F)(F)F)cc2-c2ccc3c(ccc4ccccc43)c2)cc1 |  | mouse, plasma | oral, 80 mg/kg, single dose | half-life | 22 h |
| N[C@@H](Cc1ccccc1)C(=O)N1C/C(=C\c2ccc(Cl)c(Cl)c2)C(=O)/C(=C/c2ccc(Cl)c(Cl)c2)C1 |  | mouse, plasma | oral, 20 mg/kg | half-life | 2.6 h |
| N=c1c2c(-c3ccccc3)c(-c3ccccc3)n(Cc3ccccc3)c2ncn1[C@H]1CC[C@H](O)CC1 | metabolic stability | monkey, hepatocytes | 1 µM, 4 h | compound remaining | 119% |
| C[C@]12CC[C@H](n3ccnc3)CC1=CC[C@@H]1[C@@H]2CC[C@]2(C)C(n3cnc4ccccc43)=CC[C@@H]12.Cl |  | male CD-1 mouse, plasma | intravenous, 1 mg/kg | half-life | 17.1 h |
| O=C(OC(C(F)(F)F)C(F)(F)F)N1CCN(Cc2ccc(C(F)(F)F)cc2N2CCCC2)CC1 | HPLC |  |  | chromatographic logP | 7.4 |
| CN[C@H](CC(C)C)C(=O)N[C@H]1C(=O)N[C@@H](CC(N)=O)C(=O)N[C@H]2C(=O)NC3C(=O)N[C@H](C(=O)N[C@H](C(=O)NCCC[N+](C)(C)C)c4cc(O)cc(O)c4-c4cc3ccc4O)[C@H](O)c3ccc(c(Cl)c3)Oc3cc2cc(c3OC2OC(CO)C(O)[C@H](O)[C@@H]2O[C@H]2CC(C)(NCc3ccc(-c4ccc(Cl)cc4)cc3)[C@H](O)[C@H](C)O2)Oc2ccc(cc2Cl)[C@H]1O (some centres unmarked) |  | mouse, plasma | intravenous, 10 mg/kg | half-life | 7 h |
| Cc1ccccc1C(=O)NN=Cc1ccc(O)c(Br)c1 |  | mouse, plasma | intravenous, 1.6 mg/kg | half-life | 1.24 h |
| O=C(O)c1ccc(OC(=O)N2CCC(CCn3ccc4ccc(F)cc43)CC2)cc1 | HPLC |  |  | chromatographic logP | 3.6 |
| Cc1cc(C)nc(Nc2ncc(C(=O)NCCc3c(C)[nH]c4ccccc34)cn2)c1 | metabolic stability | dog, liver microsomes | 1 µM | microsomal CLint | 72 µL/min/mg |
| C=C[C@H]1CN2CC[C@H]1C[C@H]2[C@H](O)c1ccnc2ccccc12 |  | water |  | logP | 2.68 |
| O=C(NCCCCCn1ccc2ccc(F)cc21)Oc1ccc(F)cc1 | HPLC |  |  | chromatographic logP | 4.2 |
| CC[C@H]1CN2CC[C@H]1C[C@H]2[C@H](O)c1ccnc2ccc(OC)cc12 |  | water |  | logP | 3.07 |
| O=C(O)c1cccc(OC(=O)N2CCC(CCn3ccc4ccc(F)cc43)CC2)c1 | HPLC |  |  | chromatographic logP | 3.6 |
